Reference: ChEMBL document CHEMBL1143313, “Synthesis of novel 4,6-di(substituted)amino-1,2-dihydro-1,3,5-triazine derivatives as topical antiseptic agents” (2009)

How the values were obtained:
Assay type in all cases: functional
Escherichia coli [1] = test: Bactericidal activity against Escherichia coli NIHJ JC-2 preincubated for 1 min before addition of growth medium measured after 40 to 48 hrs
Escherichia coli [2] = test: Bactericidal activity against Escherichia coli NIHJ JC-2 preincubated for 3 mins before addition of growth medium measured after 40 to 48 hrs
Escherichia coli [3] = test: Bactericidal activity against Escherichia coli NIHJ JC-2 preincubated for 5 mins before addition of growth medium measured after 40 to 48 hrs
Pseudomonas aeruginosa [4] = test: Bactericidal activity against Pseudomonas aeruginosa PAO1 preincubated for 1 min before addition of growth medium measured after 40 to 48 hrs
Pseudomonas aeruginosa [5] = test: Bactericidal activity against Pseudomonas aeruginosa PAO1 preincubated for 3 mins before addition of growth medium measured after 40 to 48 hrs
Pseudomonas aeruginosa [6] = test: Bactericidal activity against Pseudomonas aeruginosa PAO1 preincubated for 5 mins before addition of growth medium measured after 40 to 48 hrs
Staphylococcus aureus [7] = test: Antibacterial activity against Staphylococcus aureus 209PJC after 24 hrs
Procedure, shortened: (§1)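 Value is the minimal inhibitory concentration (MIC) against the test organism, read after 24 h of incubation.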

Staphylococcus aureus [8] = test: Antibacterial activity against methicillin-resistant Staphylococcus aureus 97-115 after 24 hrs
Procedure, shortened: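 Read-out is the minimal inhibitory concentration (MIC), taken after 24 h incubation with the test organism.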

Escherichia coli [9] = test: Antibacterial activity against Escherichia coli NIHJ JC-2 after 24 hrs; procedure, shortened: as §1
Pseudomonas aeruginosa [10] = test: Antibacterial activity against Pseudomonas aeruginosa PAO1; procedure, shortened: as §1
Staphylococcus aureus [11] = test: Bactericidal activity against Staphylococcus aureus 209PJC preincubated for 1 min before addition of growth medium measured after 40 to 48 hrs
Staphylococcus aureus [12] = test: Bactericidal activity against Staphylococcus aureus 209PJC preincubated for 3 mins before addition of growth medium measured after 40 to 48 hrs
Staphylococcus aureus [13] = test: Bactericidal activity against Staphylococcus aureus 209PJC preincubated for 5 mins before addition of growth medium measured after 40 to 48 hrs
Staphylococcus aureus [14] = test: Bactericidal activity against methicillin-resistant Staphylococcus aureus 97-115 preincubated for 1 min before addition of growth medium measured after 40 to 48 hrs
Procedure, shortened: (§2)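 Read-out is the minimal bactericidal concentration (MBC), taken after 1, 3 and 5 min contact of compound with the test organism.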

Staphylococcus aureus [15] = test: Bactericidal activity against methicillin-resistant Staphylococcus aureus 97-115 preincubated for 3 mins before addition of growth medium measured after 40 to 48 hrs; procedure, shortened: as §2
Staphylococcus aureus [16] = test: Bactericidal activity against methicillin-resistant Staphylococcus aureus 97-115 preincubated for 5 mins before addition of growth medium measured after 40 to 48 hrs; procedure, shortened: as §2

| Structure (SMILES) | MBC (Escherichia coli [1]) [µg/mL] | MBC (Escherichia coli [2]) [µg/mL] | MBC (Escherichia coli [3]) [µg/mL] | MBC (Pseudomonas aeruginosa [4]) [µg/mL] | MBC (Pseudomonas aeruginosa [5]) [µg/mL] | MBC (Pseudomonas aeruginosa [6]) [µg/mL] | MIC (Staphylococcus aureus [7]) [µg/mL] | MIC (Staphylococcus aureus [8]) [µg/mL] | MIC (Escherichia coli [9]) [µg/mL] | MIC (Pseudomonas aeruginosa [10]) [µg/mL] | MBC (Staphylococcus aureus [11]) [µg/mL] | MBC (Staphylococcus aureus [12]) [µg/mL] | MBC (Staphylococcus aureus [13]) [µg/mL] | MBC (Staphylococcus aureus [14]) [µg/mL] | MBC (Staphylococcus aureus [15]) [µg/mL] | MBC (Staphylococcus aureus [16]) [µg/mL] |
| --- | --- | --- | --- | --- | --- | --- | --- | --- | --- | --- | --- | --- | --- | --- | --- | --- |
| CC(=O)O.CCCCCCCCCCCCNC1=NC(C)(C)NC(NCC)=N1 | 12.5 | 3.1 | 3.1 | 3.1 | 3.1 | 3.1 | 0.8 | 1.6 | 12.5 | 50 | 3.1 | 3.1 | 1.6 | 25 | 12.5 | 6.3 |
| CC(=O)O.CCCCCCCCNC1=NC(NCCC)=NC(C)(C)N1 |  |  |  |  |  |  | 1.6 | 6.3 | 100 | 100 |  |  |  |  |  |  |
| CCCCCCCCCCNC1=NC(C)(C)NC(NCCc2ccc(OC)cc2)=N1.Cl | 3.1 | 1.6 | 1.6 | 3.1 | 3.1 | 1.6 | 0.4 | 0.8 | 50 | 50 | 50 | 12.5 | 6.3 | 25 | 6.3 | 6.3 |
| CC(=O)O.CCCCCCCCCNC1=NC(C)(C)NC(NCc2ccc(C)cc2)=N1 | 6.3 | 1.6 | 1.6 | 12.5 | 3.1 | 3.1 | 0.8 | 0.8 | 25 | 50 | 6.3 | 3.1 | 3.1 | 25 | 12.5 | 12.5 |
| CC(=O)O.CCCCCCCCNC1=NC(C)(C)NC(NCc2ccccc2)=N1 | 12.5 | 6.3 | 6.3 | 25 | 12.5 | 12.5 | 0.8 | 1.6 | 12.5 | 25 | 25 | 12.5 | 6.3 | > 50 | 50 | 50 |
| CC(=O)O.CCCCCCCCCCNC1=NC(C)(C)NC(NCc2ccc(C)cc2)=N1 |  |  |  |  |  |  | 0.8 | 0.8 | 100 | 100 |  |  |  |  |  |  |
| CC(=O)O.CCCCCCCCNC1=NC(C)(C)NC(NCc2ccc(Cl)cc2)=N1 | 3.1 | 1.6 | 1.6 | 6.3 | 1.6 | 1.6 | 0.8 | 0.8 | 25 | 25 | 3.1 | 3.1 | 3.1 | 6.3 | 6.3 | 6.3 |
| CCCCCCCCCNC1=NC(C)(C)NC(NCc2ccc(OC)cc2)=N1.CS(=O)(=O)O | 12.5 | 6.3 | 3.1 | 25 | 12.5 | 12.5 | 0.8 | 1.6 | 25 | 50 | 6.3 | 6.3 | 3.1 | > 100 | > 100 | > 100 |
| CC(=O)O.CCCCCCCCNC1=NC(C)(C)NC(Nc2ccccc2)=N1 | 12.5 | 6.3 | 6.3 | 25 | 12.5 | 6.3 | 1.6 | 1.6 | 25 | 50 | 25 | 6.3 | 6.3 | 25 | 12.5 | 12.5 |
| CC(=O)O.CCCCCCCCCCNC1=NC(C)(C)NC(NCc2ccccc2)=N1 | 25 | 12.5 | 6.3 | 3.1 | 3.1 | 1.6 | 0.4 | 0.4 | 12.5 | 25 | 6.3 | 6.3 | 6.3 | 12.5 | 6.3 | 6.3 |
| CC(=O)O.CCCCCCCCNC1=NC(NCCCCC)=NC(C)(C)N1 | 12.5 | 6.3 | 6.3 | 6.3 | 3.1 | 3.1 | 1.6 | 1.6 | 25 | 25 | 3.1 | 3.1 | 3.1 | 6.3 | 3.1 | 3.1 |
| CC(=O)O.CCCCCCCCCCCNC1=NC(C)(C)NC(NCc2ccc(OC)cc2)=N1 |  |  |  |  |  |  | 0.4 | 0.8 | 100 | 100 |  |  |  |  |  |  |
| CC(=O)O.CCCCCCCCNC1=NC(C)(C)NC(NCCc2ccccc2)=N1 | 6.3 | 3.1 | 3.1 | 6.3 | 6.3 | 3.1 | 0.8 | 1.6 | 25 | 25 | 50 | 12.5 | 12.5 | > 100 | > 100 | > 100 |
| CC(=O)O.CCCCCCCCCCCNC1=NC(C)(C)NC(NCc2ccccc2)=N1 |  |  |  |  |  |  | 0.4 | 0.8 | 100 | 100 |  |  |  |  |  |  |
| CC(=O)O.CCCCCCCCCNC1=NC(C)(C)NC(NCc2ccccc2)=N1 | 6.3 | 6.3 | 3.1 | 6.3 | 3.1 | 3.1 | 0.8 | 1.6 | 12.5 | 12.5 | 12.5 | 6.3 | 6.3 | 12.5 | 6.3 | 6.3 |
| CC(=O)O.CCCCCCCCNC1=NC(C)(C)NC(NCc2ccc(C(F)(F)F)cc2)=N1 | 3.1 | 3.1 | 3.1 | 12.5 | 6.3 | 6.3 | 0.4 | 0.8 | 50 | 25 | 12.5 | 6.3 | 6.3 | 6.3 | 6.3 | 6.3 |
| CC(=O)O.CCCCCCCNC1=NC(C)(C)NC(Nc2ccccc2)=N1 |  |  |  |  |  |  | 6.3 | 6.3 | 50 | 100 |  |  |  |  |  |  |
| CC(=O)O.CCCCCCCCNC1=NC(C)(C)NC(NCc2ccccc2Cl)=N1 | 3.1 | 3.1 | 1.6 | 6.3 | 3.1 | 1.6 | 0.8 | 0.8 | 25 | 25 | 12.5 | 6.3 | 6.3 | 12.5 | 6.3 | 6.3 |
| CC(=O)O.CCCCCCCCCCNC1=NC(C)(C)NC(Nc2ccccc2)=N1 |  |  |  |  |  |  | 0.4 | 0.4 | 12.5 | 100 |  |  |  |  |  |  |
| CC(=O)O.CCCCCCCCNC1=NC(C)(C)NC(NCCCCCCCC)=N1 |  |  |  |  |  |  | 0.8 | 1.6 | 100 | > 100 |  |  |  |  |  |  |
